# Source: paper PMC2659760 (The Journal of organic chemistry, 2009)
# pIC50: −log10 of the molar value. “Also recorded” adds a separate entry of the source. Where two headings read alike, the source gives them in different places.
# How the values were obtained:
# [1] = target: T1, bovine plasma amine oxidase (BPAO) (Bos taurus, UniProt Q29437); experiment: Substrate activity with BPAO; format: biochemical; conditions: kcat/Km relative to BA = 1
# T1 sequence (Q29437 17-762): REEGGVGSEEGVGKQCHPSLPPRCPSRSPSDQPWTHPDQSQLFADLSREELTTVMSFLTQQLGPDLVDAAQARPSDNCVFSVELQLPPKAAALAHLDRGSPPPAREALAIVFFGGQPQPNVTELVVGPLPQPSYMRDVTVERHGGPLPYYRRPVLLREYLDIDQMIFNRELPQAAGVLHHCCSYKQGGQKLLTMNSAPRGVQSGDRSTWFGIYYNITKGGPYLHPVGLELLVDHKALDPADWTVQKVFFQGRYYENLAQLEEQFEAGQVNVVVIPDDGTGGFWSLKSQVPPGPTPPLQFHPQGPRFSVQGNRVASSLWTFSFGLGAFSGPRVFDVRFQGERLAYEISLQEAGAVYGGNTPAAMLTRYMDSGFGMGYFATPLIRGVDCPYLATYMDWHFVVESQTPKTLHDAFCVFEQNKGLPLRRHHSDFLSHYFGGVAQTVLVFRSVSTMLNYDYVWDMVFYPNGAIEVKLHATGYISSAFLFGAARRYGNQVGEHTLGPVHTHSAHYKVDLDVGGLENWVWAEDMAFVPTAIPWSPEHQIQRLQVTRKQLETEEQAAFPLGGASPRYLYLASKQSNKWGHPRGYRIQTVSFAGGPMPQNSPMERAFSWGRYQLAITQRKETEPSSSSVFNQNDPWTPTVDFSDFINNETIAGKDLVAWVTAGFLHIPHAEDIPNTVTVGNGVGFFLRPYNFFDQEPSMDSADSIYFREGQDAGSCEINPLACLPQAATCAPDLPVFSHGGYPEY
# [2] = target: T2, Pichia pastoris lysyl oxidase (PPLO) (Komagataella pastoris, UniProt Q96X16); experiment: Selectivity: initial oxidation velocity with PPLO; format: biochemical; conditions: for V0: 30 °C, 250 nm
# T2 sequence (Q96X16 19-787): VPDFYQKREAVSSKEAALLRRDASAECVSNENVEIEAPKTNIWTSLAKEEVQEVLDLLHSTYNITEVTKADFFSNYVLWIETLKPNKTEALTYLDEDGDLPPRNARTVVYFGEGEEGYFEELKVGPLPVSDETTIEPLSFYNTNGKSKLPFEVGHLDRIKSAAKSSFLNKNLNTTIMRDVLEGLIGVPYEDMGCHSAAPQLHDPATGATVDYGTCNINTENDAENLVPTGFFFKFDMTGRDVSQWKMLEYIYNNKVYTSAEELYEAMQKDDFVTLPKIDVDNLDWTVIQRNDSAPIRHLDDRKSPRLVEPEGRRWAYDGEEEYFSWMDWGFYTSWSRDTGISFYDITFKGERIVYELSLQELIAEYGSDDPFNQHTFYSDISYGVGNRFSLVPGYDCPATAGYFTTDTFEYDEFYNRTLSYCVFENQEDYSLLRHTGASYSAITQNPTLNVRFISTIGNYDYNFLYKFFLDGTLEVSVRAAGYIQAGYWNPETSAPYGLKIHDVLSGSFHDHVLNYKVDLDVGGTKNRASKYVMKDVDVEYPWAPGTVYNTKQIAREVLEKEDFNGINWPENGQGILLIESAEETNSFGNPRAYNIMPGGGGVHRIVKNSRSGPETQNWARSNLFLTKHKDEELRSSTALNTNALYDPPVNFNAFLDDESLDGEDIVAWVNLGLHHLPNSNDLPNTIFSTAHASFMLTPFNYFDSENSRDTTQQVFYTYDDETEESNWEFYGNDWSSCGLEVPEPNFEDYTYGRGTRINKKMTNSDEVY
# Outline: (§1)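 Purified enzyme was diluted into 20 µM fluorogenic amine substrate in 0.1 M pH 7.2 phosphate buffer, or into 5 mM benzylamine in 50 mM pH 7.2 phosphate buffer, at 30 °C. Absorbance at 250 nm was followed for 30 s. Slopes were converted to nM s−1 using extinction coefficients of the aldehyde products at 250 nm.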
# BPAO [3] = target: T3, BPAO (Bos taurus, UniProt Q29437); experiment: Selectivity: initial oxidation velocity with BPAO; format: biochemical, bovine; conditions: for V0: 30 °C, 250 nm
# T3 sequence (Q29437 17-762): T1 sequence (Q29437 17-762)
# Outline: as §1
# [4] = target: T4, porcine kidney diamine oxidase (pkDAO) (Sus scrofa, UniProt Q9TRC7); experiment: Selectivity: initial oxidation velocity with pkDAO; format: biochemical; conditions: for V0: 37 °C, 250 nm
# T4 sequence (Q9TRC7 25-755): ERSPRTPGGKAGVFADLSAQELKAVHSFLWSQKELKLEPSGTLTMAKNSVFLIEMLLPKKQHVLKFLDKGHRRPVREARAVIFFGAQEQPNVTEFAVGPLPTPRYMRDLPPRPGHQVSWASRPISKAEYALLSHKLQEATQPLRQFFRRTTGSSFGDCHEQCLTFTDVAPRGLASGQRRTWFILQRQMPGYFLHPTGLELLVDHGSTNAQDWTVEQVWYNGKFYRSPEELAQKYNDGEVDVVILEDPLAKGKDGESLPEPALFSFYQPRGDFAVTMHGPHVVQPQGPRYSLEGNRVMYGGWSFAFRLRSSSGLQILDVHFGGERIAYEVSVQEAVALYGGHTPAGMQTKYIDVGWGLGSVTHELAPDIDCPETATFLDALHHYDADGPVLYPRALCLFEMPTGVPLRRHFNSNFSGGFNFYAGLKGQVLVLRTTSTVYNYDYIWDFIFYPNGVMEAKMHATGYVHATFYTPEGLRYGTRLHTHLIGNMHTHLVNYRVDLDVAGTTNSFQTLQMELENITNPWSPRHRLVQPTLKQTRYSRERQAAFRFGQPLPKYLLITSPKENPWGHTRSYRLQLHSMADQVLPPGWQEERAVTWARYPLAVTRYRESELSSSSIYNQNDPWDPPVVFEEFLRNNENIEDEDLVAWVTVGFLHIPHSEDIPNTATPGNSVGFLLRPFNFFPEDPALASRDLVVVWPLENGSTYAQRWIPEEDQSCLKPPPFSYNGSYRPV
# Outline: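 Porcine kidney DAO (from 10 mg/mL stock) in 0.1 M pH 7.2 phosphate buffer, equilibrated at 37 °C. Test amine (final 20 µM) or p-xylylenediamine (final 1.5 mM) was added. Absorbance at 250 nm was read for 30 s at 37 °C. Rates were computed using a literature extinction coefficient for p-(aminomethyl)benzaldehyde.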
# [5] = target: Arthrobacter globiformis amine oxidase (AGAO) (Arthrobacter globiformis, UniProt P46881); experiment: Selectivity: initial oxidation velocity with AGAO; format: biochemical; conditions: for V0: 30 °C, 250 nm
# Outline: as §1
# [6] = system: rat liver monoamine oxidase (MAO-B); experiment: Selectivity: initial oxidation velocity with rat liver MAO-B; format: biochemical; conditions: for V0: 30 °C, 250 nm, rat liver mitochondria
# Outline: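 MAO-B source: isolated rat liver mitochondria, protein by biuret (BSA standard). Thawed suspension in mannitol/sucrose/MOPS pH 7.4 diluted with 0.1 M pH 7.2 phosphate containing 0.25% Triton X-100, warmed to 30 °C. Aliquot added to 20 µM test amine (0.1 M phosphate) or 5 mM benzylamine (50 mM phosphate). A250 followed 30 s at 30 °C; rates via extinction coefficients.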
# Solubility = format: physicochemical
# BPAO [7] = target: T3, BPAO; experiment: Inhibition of BPAO evaluated with the new fluorometric assay; format: biochemical, bovine
# Outline: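 BPAO (50 nM) in 0.1 M pH 7.2 phosphate buffer, held 5 min at 2 °C, then given test inhibitor (final 1–10 µM; repeat at 30 °C with 0.125–2 µM). Aliquots taken over time and assayed at 30 °C: 10 µM fluorogenic amine substrate, emission 453 nm (λex 350 nm), 30 s. Residual activity relative to an inhibitor-free control; t1/2 per concentration fed Kitz–Wilson plot.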
# BPAO [8] = target: T3, BPAO; conditions: ref 8d, cited from earlier work
# [9] = 12 20 µM in 0.1 M pH 7.2 phosphate buffer
# [10] = BA 5 mM in 50 mM pH 7.2 phosphate buffer
compound,measurement,setting,value
"C[N+](C)(C)CCOc1ccc2cc(CN)ccc2c1.Cl.[Cl-] [compound 12, (2-(6-(Aminomethyl)naphthalen-2-yloxy)ethyl)trimethylammonium chloride hydrochloride]",relative activity,[1]; fluorescence spectrophotometry,5.4×10^3
same,V0,[2]; [9],24.8 nM/s
same,substrate activity with PPLO (in words),[2]; compared with BPAO,comparable rate
same,substrate activity with BPAO (in words),BPAO [3],metabolized quickly
same,V0,BPAO [3]; [9],62.3 nM/s
same,substrate activity with BPAO (in words),BPAO [3]; listed as ANETA,good substrate
same,substrate activity with pkDAO (in words),[4],no significant substrate activity
same,V0,[4]; [9],1.0 nM/s
same,substrate activity with pkDAO (in words),[4]; listed as ANETA,not a substrate
same,substrate activity with AGAO (in words),[5],no significant substrate activity
same,V0,[5]; [9],1.3 nM/s
same,substrate activity with MAO-B (in words),[6],no significant substrate activity
same,V0,[6]; [9],0.6 nM/s
same,substrate activity with MAO-B (in words),[6]; listed as ANETA,not a substrate
"NCc1ccc(CN)cc1 [PXDA, p-xylylenediamine, reference compound]",V0,[4]; PXDA 1.5 mM in 0.1 M pH 7.2 phosphate buffer,51.8 nM/s
"CN(C)CCOc1ccc2cc(CN)ccc2c1.Cl.Cl [compound 11, (2-(6-(Aminomethyl)naphthalen-2-yloxy)ethyl)dimethylamine dihydrochloride]",relative activity,[1]; fluorescence spectrophotometry,3.1×10^3
"Cl.Cl.NCCOc1ccc2cc(CN)ccc2c1 [compound 9, 2-(6-(Aminomethyl)naphthalen-2-yloxy)ethylamine dihydrochloride]",relative activity,[1]; fluorescence spectrophotometry,2.9×10^2
"COc1ccc2cc(CN)ccc2c1.Cl [compound 1, 6-Methoxy-2-naphthalenemethaneamine hydrochloride]",relative activity,[1]; UV-vis spectrophotometry,2.2
same,relative activity,[1]; fluorescence spectrophotometry,2.2
same,solubility (in words),Solubility,poor solubility; also recorded: poorly soluble
"NCc1ccccc1 [BA, benzylamine, reference compound]",relative activity,[1]; UV-vis spectrophotometry,1
same,V0,[2]; [10],67.2 nM/s
same,V0,BPAO [3]; [10],82.8 nM/s
same,V0,[5]; [10],54.7 nM/s
same,V0,[6]; [10],103.1 nM/s
"CNCCOc1ccc2cc(CN)ccc2c1.Cl.Cl [compound 10, (2-(6-(Aminomethyl)naphthalen-2-yloxy)ethyl)methylamine dihydrochloride]",relative activity,[1]; fluorescence spectrophotometry,1.5×10^3
"C=C=CCN [compound 29, 1-Amino-2,3-butadiene]",slope of the Kitz and Wilson plot,"BPAO [7]; inactivation at 2 °C, BPAO 50 nM",10.8
same,pIC50,"BPAO [7]; read-out: 5 min IC50, 30 °C",6.60
same,pIC50,"BPAO [7]; read-out: 10 min IC50, 30 °C",6.90
same,slope of the Kitz and Wilson plot,"BPAO [8]; BA assay, 2 °C",10.2
same,pIC50,"BPAO [8]; read-out: 5 min IC50, BA assay with 1 µM BPAO, previous estimation",5.90
